AHR act: AHR activators, primary screen, cell-based, luminescence, luciferase reporter, human | Aryl hydrocarbon receptor (Homo sapiens), P35869 | AID 2796, 2010 | hit rate 2.5% among 320,000 | AHR-responsive luciferase reporter cells | activation, % at 5 µM; in the data active means activation above about 47%;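 further: 0% = vehicle wells and 100% = reference agonist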
Target sequence (P35869 whole entry, looked up): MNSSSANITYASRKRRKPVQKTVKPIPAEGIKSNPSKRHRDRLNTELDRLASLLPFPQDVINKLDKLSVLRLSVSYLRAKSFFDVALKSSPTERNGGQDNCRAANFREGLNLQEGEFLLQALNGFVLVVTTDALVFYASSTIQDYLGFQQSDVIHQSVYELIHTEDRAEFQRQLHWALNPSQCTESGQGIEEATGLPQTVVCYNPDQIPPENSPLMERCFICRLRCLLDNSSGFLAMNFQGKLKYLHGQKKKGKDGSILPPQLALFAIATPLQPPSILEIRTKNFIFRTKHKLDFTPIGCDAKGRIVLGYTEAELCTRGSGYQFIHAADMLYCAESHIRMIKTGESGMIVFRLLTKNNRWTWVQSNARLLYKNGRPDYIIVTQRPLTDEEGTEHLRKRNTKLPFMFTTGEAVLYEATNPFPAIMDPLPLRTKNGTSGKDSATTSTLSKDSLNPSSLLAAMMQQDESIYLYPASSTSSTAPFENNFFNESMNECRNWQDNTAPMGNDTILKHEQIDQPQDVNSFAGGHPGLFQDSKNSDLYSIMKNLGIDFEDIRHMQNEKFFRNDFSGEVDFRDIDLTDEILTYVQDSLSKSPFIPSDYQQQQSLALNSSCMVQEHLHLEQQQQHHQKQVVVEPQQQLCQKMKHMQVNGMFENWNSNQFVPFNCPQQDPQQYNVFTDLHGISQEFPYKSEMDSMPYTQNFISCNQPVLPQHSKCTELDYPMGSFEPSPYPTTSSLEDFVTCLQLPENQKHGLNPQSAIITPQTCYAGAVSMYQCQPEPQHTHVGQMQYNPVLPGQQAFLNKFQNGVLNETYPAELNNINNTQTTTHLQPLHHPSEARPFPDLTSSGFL
STAT1 activator: STAT1 signaling activators, primary screen, cell-based, HTS, luciferase reporter. NIH 3T3 STAT1-luciferase reporter, IFN-gamma, luminescence; 100% = IFN-gamma alone, no compound. activation (% of control), % at 5.5 µM. hit rate 2.6% among 200,000. AID 932, 2007;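 active means activation above the screen-wide mean activation plus 3 SD, cut at about 130% in these data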;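 further: raw ratio to IFN-gamma control signal so 100% means no change and 0% no light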
Mdm2 ligase inh: MDM2-luciferase reporter signal enhancers, primary screen, MDM2 E3 ligase inhibitor project, cell-based, luminescence, 1536-well; E3 ubiquitin-protein ligase Mdm2 (Homo sapiens), Q00987; cell-based MDM2 ubiquitination luciferase reporter, 2 h; 0 = plate control, 100 = twice control, blank-subtracted; signal enhancement, % at 5 µM; hit rate 0.11% among 210,000;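 active means signal enhancement of 30% or more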;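 further: luminescence tracks abundance of the self-degrading MDM2-luciferase fusion protein; higher signal means inhibition of MDM2 E3 ligase activity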
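Material: stable MDM2–luciferase fusion reporter cells / Quantity: 2000 cells/well / Dosing: single 5 µM compound dose, 0.2% final DMSO / Buffer or medium: DMEM / Schedule: 4 h cell settling then 2 h compound exposure, 37 °C / Detection: luminescence with SteadyLite reagent, 15 min at room temperature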
PERK inhibitor: block of dimerizer-induced PERK translation repression, primary screen, PERK inhibitor project, CHO PERK-DD cells, SEAP luminescence, HTS. hit rate 0.17% among 220,000. CHO PERK-DD fusion, SEAP luminescence translation reporter. Eukaryotic translation initiation factor 2-alpha kinase 3 (Homo sapiens), Q9NZJ5. inhibition, % at 5.6 µM. AID 1416, 2008;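 active means inhibition above the mean inhibition of all tested compounds plus 3 SD, set separately per screening campaign, cut at about 2.9% in these data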;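 further: PERK kinase domain activated by AP20187 dimerizer at 100 nM; 0% = DMSO with dimerizer and 100% = rapamycin at 8.4 µM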
NF-kB expr up: activators of NF-kB expression in neurons, primary screen, cell-based, HTS; human neuronal cells, NF-kB reporter expression; stronger effect = higher value; fold change at 12.5 µM; hit rate 1.6% among 190,000; AID 1239, 2008; in the data active means fold change above about 3.3
APP 5'UTR act: activators of APP 5'UTR luciferase reporter, primary screen, SH-SY5Y cells. activation, % at 2 µM. SH-SY5Y APP 5'UTR luciferase reporter, luminescence; zero percent = DMSO vehicle wells. hit rate 1% among 190,000. AID 1276, 2008;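 active means activation above a set limit, based on mean plus 3 SD of controls, cut at about 140% in these data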
Starred values were filed as active, the others as inactive; . = no result given. The list is not random: actives were taken first. Their share in the collection is about 4.5%.

SMILES	AHR act	STAT1 activator	Mdm2 ligase inh	PERK inhibitor	NF-kB expr up	APP 5'UTR act
COc1ccc(Nc2oc(-c3ccc(OC)cc3)nc2C#N)cc1	15.1	.	-6.0	-2.6	.	.
COc1ccc(-c2nc(C#N)c(NCCc3ccccc3)o2)cc1	17.9	115.4	-11.0	0.2	1.66	14.5
CCOc1ccc(/C(O)=C2/C(=O)C(=O)N(CC3CCCO3)C2c2cccs2)cc1 (stereo not drawn)	-0.2	101.0	7.9	0.8	1.29	2.0
Cc1cc(C(=O)N/N=C/c2cccc([N+](=O)[O-])c2)c(C)n1-c1ccccc1	12.9	131.6*	-5.6	-0.2	1.21	35.6
Cc1cccc(Cn2c(C(C)(C)C)cc3cccnc32)c1	1.3	101.8	-8.7	-0.9	0.7	.
C=CCNC(=S)Nc1ccc(F)cc1F	3.1	97.8	.	1.1	1.08	-1.9
O=c1[nH]c(=O)n([C@H]2C[C@H](O)[C@@H](CO)O2)cc1C(F)(F)F	-0.6	108.8	.	1.5	5.41*	-58.6
CC(=O)OCC(=O)[C@@]1(O)CC[C@H]2[C@@H]3CCC4=CC(=O)CC[C@]4(C)[C@H]3[C@@H](O)C[C@@]21C	5.2	117.0	.	2.5	0.5	59.0
Cn1c(N)c(C(=O)COC(=O)[C@H](Cc2ccccc2)N2C(=O)c3ccccc3C2=O)c(=O)n(C)c1=O	57.6*	99.9	.	-1.9	0.89	7.5
COc1ccc(NC(=O)Nc2ccc(Br)c(C)c2)cc1	5.2	145.2*	3.7	2.7	1.5	61.2
CCc1ccc(NC(=O)CSc2nnnn2-c2cccnc2)cc1	62.7*	.	.	.	.	.
CCOC(=O)CC(=O)Nc1nc2ccccc2s1	14.9	113.8	-40.8	-0.3	1.27	0.0
CCOC(=O)C1CCN(CC(O)COCc2ccccc2)CC1 (stereo not drawn)	0.3	.	.	.	.	.
c1ccc(-c2nc(SCc3nc4ccccc4[nH]3)c3oc4ccccc4c3n2)cc1	67.5*	.	.	.	.	.
COc1cc(Nc2ncnc(N)n2)cc(OC)c1OC	4.3	.	-17.0	0.3	.	.
COc1ccc(C=O)cc1OC(=O)N1CCOCC1	-0.8	.	.	.	.	.
COc1cc(/C=N/n2cc(-c3ccccc3)[nH]c2=S)cc(OC)c1O	23.0	.	-14.1	0.0	.	.
Cc1ccc(/C=C2/SC(=O)NC2=S)o1	.	112.0	-0.6	0.6	0.97	28.1
c1ccc(Cc2nnc(-c3ccccc3)o2)cc1	0.7	130.2*	-15.7	1.8	1.97	50.4
CC1CCN(c2nc(/C=C/c3ccccc3)nc3ccccc23)CC1	71.7*	105.3	-0.3	0.3	1.13	0.8
CCc1ccc(NC(=O)c2cc(-c3ccco3)on2)cc1	-2.2	129.7*	-29.1	0.7	2.64	-6.2
Cc1ccc2c(C(=O)CN3CCN(C(=O)c4ccco4)CC3)c(C)[nH]c2c1	53.3*	.	-12.1	-1.3	.	.
N/C(=N\OC(=O)c1ccc2ccccc2c1)c1ccccn1	-13.2	33.8	-81.9	1.1	4.28*	158.2*
CC(C)(C)c1ccc(-c2conc2N)cc1	25.4	118.0	-11.8	0.2	4.96*	69.5
CCCc1ccc(OCc2ccc(C(=O)OC)o2)c(OC)c1	11.9	132.3*	20.1	0.6	2.75	70.8
SMILES	AHR act	STAT1 activator	Mdm2 ligase inh	PERK inhibitor	NF-kB expr up	APP 5'UTR act
Cc1ccc(-c2nc(C#N)c(NCC3CCCO3)o2)cc1 (stereo not drawn)	62.9*	124.4	-3.5	0.5	2.2	32.5
CCn1c2ccccc2c2nc3ccccc3nc21	89.6*	105.4	-18.8	-0.4	0.99	6.0
Cc1ccc(NC(=O)c2ccc3nc[nH]c3c2)cc1C	64.1*	142.9*	-6.6	0.8	3.2	106.2
O=C(Nc1ccccc1)c1cc2ccc3ccccc3c2s1	68.6*	.	-6.2	-0.6	.	.
CN(C)S(=O)(=O)c1cc(C(=O)Nc2ccccc2C(=O)NC2CC2)ccc1Cl	-0.4	.	.	.	.	.
O=C(Oc1ccc(-c2cnc3ccccc3n2)cc1)c1cccc([N+](=O)[O-])c1	1.8	118.2	-34.9	0.7	1.93	116.1
COc1ccccc1NC(=O)c1ccc2nsnc2c1	55.6*	.	.	.	.	.
CCOC(CNC(=O)c1cccn2c(=O)c3c(C)c(C)sc3nc12)OCC	8.3	.	.	.	.	.
Oc1ccc(Nc2nc(-c3ccc(O)cc3)cs2)cc1	38.0	97.1	-6.6	0.2	2.63	62.0
O=C(NCCCn1ccnc1)c1cc2c(s1)CCCCC2	19.5	105.1	-15.0	0.3	0.8	-8.4
CCN(CC)c1ccc(C=Nc2ccc(N(C)C)cc2)c(O)c1	28.2	130.1*	-29.0	0.3	1.17	78.9
Cc1ccc(-c2csc(N(CC3CCCO3)C(=O)c3ccco3)n2)cc1 (stereo not drawn)	50.6*	117.5	-6.0	-0.7	1.34	4.7
O=C(COC(=O)c1cc(Cl)ccc1Cl)Nc1ccc2[nH]c(=O)[nH]c2c1	1.7	.	.	.	.	.
COC(=O)c1ccc(N=NN2CCOCC2)cc1	0.6	127.9	-12.9	0.9	2.95	81.0
O=C(COC(=O)CN1CCSC1=O)Nc1ccc(F)cc1Cl	-1.1	.	.	.	.	.
NNc1nc(-c2ccccc2)nc2sc3c(c12)CCCC3	74.7*	139.9*	-39.0	0.2	1.69	171.3*
COc1ccc(C(=O)CN2C(=O)c3ccccc3C2=O)cc1	-2.1	.	-1.6	1.0	.	.
COc1ccc(S(=O)(=O)CC(=O)Nc2nnc(C(F)(F)F)s2)cc1	-1.5	.	.	.	.	.
CCOC(=O)c1cnc(SCC(=O)c2ccccc2)nc1N	8.4	144.2*	-57.1	2.7	3.73*	111.9
Cn1c(O)c(N=NC(=O)CNC(=O)c2cccnc2)c2ccccc21	9.5	.	.	.	.	.
O=C(/C=C/c1ccc(O)c([N+](=O)[O-])c1)c1ccc2ccccc2c1	7.3	.	.	.	.	.
CCCC1=[N+](CC(=O)c2ccccc2)CCn2c(C)ccc21	49.5*	98.0	-13.8	1.4	1.16	4.2
Cc1cc(=O)oc2ccc(OCc3ccccc3)cc12	51.1*	.	.	.	.	.
CCOc1ccc2nc(-c3ccccc3)[nH]c2c1	-5.6	139.3*	-25.8	0.8	5.43*	142.2*
O=C(COC(=O)Cc1n[nH]c(=O)c2ccccc12)NNC(=O)c1ccc(Cl)cc1	23.3	.	.	.	.	.
c1ccn2c(SCc3cn4ccsc4n3)nnc2c1	6.2	138.5*	1.4	0.5	2.18	45.0
Cc1sc(NC(=O)C2=COCCO2)nc1-c1ccc(Cl)cc1	65.2*	.	.	.	.	.
